Active and inactive are the calls of the source. The calls are words filed in the database; no cut-off is given here.
Experiments:
[1] = Selectivity index, ratio of IC50 for human RWPE1 cells to IC50 for human PC3 cells; assay type: functional
K562 = assay: Cytotoxicity against human K562 cells assessed as cell viability after 24 hrs by MTT assay; assay type: functional, cell-based; settings: K562, 24 h
In short: (§1)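 Cells grown to about 50−70% confluence at 37 °C, 5% CO2, then exposed to compounds 24 h (DMSO vehicle control, cisplatin positive control). MTT (5 mg/mL stock) added for 4 h, formazan dissolved in DMSO, absorbance read at 570 nm. IC50 derived from percent viability; at least three independent experiments, mean ± SD.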

[2] = Cytotoxicity against human RWPE1 cells assessed as cell viability after 24 hrs by MTT assay; assay type: cell-based; settings: RWPE-1, 24 h; in short: as §1
NCI-H1299 = assay: Cytotoxicity against human NCI-H1299 cells assessed as cell viability after 24 hrs by MTT assay; assay type: functional, cell-based; settings: NCI-H1299, 24 h; in short: as §1
MDA-MB-231 = assay: Cytotoxicity against human MDA-MB-231 cells assessed as cell viability after 24 hrs by MTT assay; assay type: functional, cell-based; settings: MDA-MB-231, 24 h; in short: as §1
[3] = Cytotoxicity against human PC3 cells assessed as cell viability after 24 hrs by MTT assay; assay type: functional, cell-based; settings: PC-3, 24 h; in short: as §1
DU-145 = assay: Cytotoxicity against human DU145 cells assessed as cell viability after 24 hrs by MTT assay; assay type: functional, cell-based; settings: DU-145, 24 h; in short: as §1
[4] = Cytotoxicity against human HL60 cells assessed as cell viability after 24 hrs by MTT assay; assay type: functional, cell-based; settings: HL-60, 24 h; in short: as §1
PC-3 [5] = assay: Induction of apoptosis in human PC3 cells assessed as cathepsin B release from lysosome to cytosol at 8 uM measured over 48 hrs by Western blot analysis; assay type: functional, cell-based
In short: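 PC3 cells treated with 8 μM compound for the indicated times, lysed in RIPA buffer with protease inhibitors, protein quantified by BCA. Run on 12% SDS-PAGE, transferred to nitrocellulose, blocked in 5% milk/TBST. Probed overnight at 4 °C for cathepsin B with GAPDH loading control; ECL detection.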

[6] = Drug uptake in lysosome of human PC3 cells at 8 uM preincubated for 4 hrs followed by fluorescence probe addition measured after 1 hr by 3-azido-7-(diethylamino)-2H-chromen-2-one fluorescence probe-based confocal microscopic analysis; assay type: ADME, cell-based; settings: pc-3, 1 h
In short: (§2)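 PC3 cells on glass coverslips treated with compound for 4 h (5 μM NEM as thiol-scavenger control), fixed in cold methanol/acetone (1:1) for 5 min. Stained with 30 μM azidocoumarin probe, which fluoresces on reaction with thiols, for 1 h at room temperature in the dark. Mean cellular fluorescence quantified by confocal microscopy; mean ± SD.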

PC-3 [7] = assay: Induction of apoptosis in human PC3 cells assessed as appearance of swelled/fused lysosomes at 8 uM after 2 hrs by LysoTracker Red and Hoechst 33342 staining-based confocal microscopic analysis; assay type: functional, cell-based
In short: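 PC3 cells given 8 μM compound for 2 h, then stained 30 min at 37 °C with 100 ng/mL LysoTracker Red and 10 μg/mL Hoechst 33342. Washed in PBS and imaged by confocal microscopy to assess lysosome swelling or fusion.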

PC-3 [8] = assay: Reduction in glutathione level in human PC3 cells at 5 uM preincubated for 4 hrs followed by fluorescence probe addition measured after 1 hr by 3-azido-7-(diethylamino)-2H-chromen-2-one fluorescence probe-based confocal microscopic analysis; assay type: functional, cell-based; in short: as §2
[9] = Cytotoxicity against human A172 cells assessed as cell viability after 24 hrs by MTT assay; assay type: functional, cell-based; settings: A 172, 24 h; in short: as §1
[10] = Cytotoxicity against human Saos2 cells assessed as cell viability after 24 hrs by MTT assay; assay type: functional, cell-based; settings: SAOS-2, 24 h; in short: as §1
[11] = Cytotoxicity against human T24 cells assessed as cell viability after 24 hrs by MTT assay; assay type: functional, cell-based; settings: T-24, 24 h; in short: as §1
[12] = Cytotoxicity against human SH-SY5Y cells assessed as cell viability after 24 hrs by MTT assay; assay type: functional, cell-based; in short: as §1
LoVo = assay: Cytotoxicity against human LoVo cells assessed as cell viability after 24 hrs by MTT assay; assay type: functional, cell-based; in short: as §1
LNCaP = assay: Cytotoxicity against human LNCAP cells assessed as cell viability after 24 hrs by MTT assay; assay type: functional, cell-based; in short: as §1
[13] = Cytotoxicity against human SKOV3 cells assessed as cell viability after 24 hrs by MTT assay; assay type: functional, cell-based; settings: SK-OV-3, 24 h; in short: as §1

| Structure (SMILES) | Ratio IC50 [1] | IC50 (K562) | IC50 [2] | IC50 (NCI-H1299) | IC50 (MDA-MB-231) | IC50 [3] | IC50 (DU-145) | IC50 [4] | Activity (PC-3 [5]) | Drug uptake [6] | Activity (PC-3 [7]) | Activity (PC-3 [8]) | IC50 [9] | IC50 [10] | IC50 [11] | IC50 [12] | IC50 (LoVo) | IC50 (LNCaP) | IC50 [13] |
| --- | --- | --- | --- | --- | --- | --- | --- | --- | --- | --- | --- | --- | --- | --- | --- | --- | --- | --- | --- |
| C=C1C(=O)[C@@]23CC[C@H]4[C@@](C)(CCC[C@@]4(C)C(=O)OCCN4CCN(C)CC4)[C@@H]2CC[C@]1(O)C3 | 3.6 | 4.1 µM | 29.3 µM | 10.9 µM | 27.5 µM | 8.2 µM | 14.9 µM | 3 µM | Active | Active | Active |  |  |  |  |  |  |  |  |
| C=C1C(=O)[C@H]2C[C@]1(O)CC1=C2[C@]2(C)CCC[C@](C)(CO)[C@H]2CC1 |  |  | 18.6 µM |  | 10.4 µM | 8.2 µM | 9.4 µM |  |  |  |  | Active |  |  |  |  |  |  |  |
| C=C1[C@@H]2CC[C@H]3[C@]4(C)CCCC(C)(C)[C@H]4[C@@H](O)C[C@]3(C2)[C@@H]1O |  | > 50 µM | > 50 µM | > 50 µM | > 50 µM | > 50 µM | > 50 µM | > 50 µM |  |  |  |  | > 50 µM | > 50 µM | > 50 µM | > 50 µM | > 50 µM | > 50 µM | > 50 µM |
| C=C1C(=O)[C@H]2C[C@@H]1CC1=C2[C@]2(C)CCC[C@](C)(CO)[C@H]2CC1 |  | 41.7 µM | > 50 µM | > 50 µM | > 50 µM | > 50 µM | > 50 µM | 23.6 µM |  |  |  |  | > 50 µM | 35.5 µM | 49.1 µM | 33.8 µM | 35.2 µM | > 50 µM | > 50 µM |
| C=C1C(O)[C@@]23CC[C@H]4[C@@](C)(CCC[C@@]4(C)C(=O)OCCBr)[C@@H]2CC[C@]1(O)C3 (some centres not stated) |  | > 50 µM | > 50 µM | > 50 µM | > 50 µM | > 50 µM | > 50 µM | > 50 µM |  |  |  |  | > 50 µM | > 50 µM | > 50 µM | > 50 µM | > 50 µM | > 50 µM | > 50 µM |
| CC1=C[C@]23C[C@H]1CC[C@H]2[C@@]1(C)[C@H](C[C@H]3O)C(C)(C)CC[C@@H]1O |  | > 50 µM | > 50 µM | > 50 µM | > 50 µM | > 50 µM | > 50 µM | > 50 µM |  |  |  |  | > 50 µM | > 50 µM | > 50 µM | > 50 µM | > 50 µM | > 50 µM | > 50 µM |
